Experimental data published in ChEMBL document CHEMBL3271963, “Relationship between analgetic ED50 dose and time-course brain levels N-alkylnormeperidine homologues” (J Med Chem, 1976).

Assays:
Liver [1] = assay: Drug metabolism in iv dosed Swiss-Webster mouse liver measured per gram of tissue over 5 to 45 mins; type: ADME, organism-based; details: in vivo
Outline: (§1)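 Mice received a single iv bolus of the ³H-labelled N-alkylnormeperidine into the lateral tail vein (0.033 ml/10 g), with 6 animals per time point. Livers were taken at 5, 10, 20, 30 and 45 min, homogenised in 0.01 N HCl, and spiked with unlabelled parent, normeperidine and a [¹⁴C] internal standard. Samples were basified to pH 12, extracted into C₆H₆ and separated by TLC. Parent and normeperidine were quantified by ³H/¹⁴C ratio, corrected for 5.8% (v/w) residual blood, and integrated over 5–45 min.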

Liver [2] = assay: Drug metabolism in iv dosed Swiss-Webster mouse liver assessed as norme-peridine concentration measured per gram of tissue over 5 to 45 mins; type: ADME, organism-based; details: in vivo; outline: as §1
Brain = assay: Drug uptake in iv dosed Swiss-Webster mouse brain measured per gram of tissue; type: ADME, organism-based; details: in vivo
Outline: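 Mice received a single iv bolus of the ³H-labelled compound into the tail vein (0.033 ml/10 g). Whole brains were removed at 5, 10, 20, 30 and 45 min (n = 6 per point) and homogenised in 0.01 N HCl with unlabelled carriers and a [¹⁴C]-N-butylnormeperidine internal standard. Samples were basified to pH 12, extracted into benzene and run on TLC. Levels came from ³H/¹⁴C ratios against a standard curve, expressed per gram, with area under the concentration-time curve.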

Mus musculus [3] = assay: Analgetic potency in iv dosed Swiss-Webster mouse; type: functional
Mus musculus [4] = assay: Analgetic potency in iv dosed Swiss-Webster mouse relative to meperidine; type: functional

Row | Structure (SMILES) | Drug metabolism (Liver [1]) [nmol·min] | Drug metabolism (Liver [2]) [nmol·min] | Drug uptake (Brain) [nmol·min/g] | ED50 (Mus musculus [3]) [µmol/kg] | Ratio (Mus musculus [4])
1 | CCCN1CCC(C(=O)OCC)(c2ccccc2)CC1.Cl | 263.3 | 917.7 | 828 | 45.9 | 0.7
2 | CCCCN1CCC(C(=O)OCC)(c2ccccc2)CC1.Cl | 83.8 | 121.7 | 274 | 19.1 | 1.7
3 | CCCCCCN1CCC(C(=O)OCC)(c2ccccc2)CC1.Cl | 153.3 | 17.9 | 126 | 3.7 | 8.8
4 | CCOC(=O)C1(c2ccccc2)CCN(C)CC1.Cl [MEPERIDINE HYDROCHLORIDE] | 926.7 | 1733.1 | – | 32.8 | –
